Holding throughout (assay type): functional
Assay [1] concerns Enterococcus faecium. Nature of the assay: Antibacterial activity against vancomycin-resistant Enterococcus faecium clinical isolate 31176 after overnight incubation by two-fold serial dilution method.
Assay [2] has as its system Enterococcus faecium. The assay is described as follows: Antibacterial activity against vancomycin-resistant Enterococcus faecium clinical isolate 15/213 after overnight incubation by two-fold serial dilution method.
Assay [3] deals with Enterococcus faecium. Nature of the assay: Antibacterial activity against vancomycin-resistant Enterococcus faecium clinical isolate 5396 after overnight incubation by two-fold serial dilution method.
The test system of assay [4] is Enterococcus faecium. The assay is described as follows: Antibacterial activity against vancomycin-resistant Enterococcus faecium clinical isolate 27/221 after overnight incubation by two-fold serial dilution method.
Assay [5] concerns Enterococcus faecium. Nature of the assay: Antibacterial activity against vancomycin-resistant Enterococcus faecium clinical isolate 14643 after overnight incubation by two-fold serial dilution method.
Assay [6] concerns Enterococcus faecium. Nature of the assay: Antibacterial activity against vancomycin-resistant Enterococcus faecium clinical isolate 6/22 after overnight incubation by two-fold serial dilution method.
For assay [7], the system named is Enterococcus faecium. The assay is described as follows: Antibacterial activity against vancomycin-resistant Enterococcus faecium clinical isolate 23/240 after overnight incubation by two-fold serial dilution method.
Assay [8] relates to Enterococcus faecium. Nature of the assay: Antibacterial activity against vancomycin-resistant Enterococcus faecium clinical isolate 29/203 after overnight incubation by two-fold serial dilution method.
The test system of assay [9] is Enterococcus faecium. The assay is described as follows: Antibacterial activity against vancomycin-resistant Enterococcus faecium clinical isolate 8/224 after overnight incubation by two-fold serial dilution method.
The subject of assay [10] is Enterococcus faecium. The assay is described as follows: Antibacterial activity against vancomycin-resistant Enterococcus faecium clinical isolate 13246 after overnight incubation by two-fold serial dilution method.
Assay [11] concerns Enterococcus. The assay is described as follows: Antibacterial activity against vancomycin-resistant Enterococcus ATCC 51299 after overnight incubation by two-fold serial dilution method.
For assay [12], the system named is Enterococcus faecium. The assay is described as follows: Antibacterial activity against vancomycin-resistant Enterococcus faecium clinical isolate 27/16917 after overnight incubation by two-fold serial dilution method. As to conditions: isolate 27/1691.
Assay [13] concerns Enterococcus faecium. Nature of the assay: Antibacterial activity against vancomycin-resistant Enterococcus faecium clinical isolate 30/48 after overnight incubation by two-fold serial dilution method.
Assay [14] has as its system Enterococcus faecium. Nature of the assay: Antibacterial activity against vancomycin-resistant Enterococcus faecium clinical isolate 12/266 after overnight incubation by two-fold serial dilution method.
The test system of assay [15] is Enterococcus faecium. The assay is described as follows: Antibacterial activity against vancomycin-resistant Enterococcus faecium clinical isolate 7/27 after overnight incubation by two-fold serial dilution method.
The subject of assay [16] is Enterococcus faecium. Nature of the assay: Antibacterial activity against vancomycin-resistant Enterococcus faecium clinical isolate 28/211 after overnight incubation by two-fold serial dilution method.
Assay [17] has as its system Enterococcus. Nature of the assay: Antibacterial activity against Enterococcus infected in Wistar albino rat assessed as reduction in cell count at 25 mg/kg, iv after 1 hr relative to control. More on the design: scale not given: the % may be the effect or the level left. The method, boiled down:
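Female Wistar albino rats, 40−45 days old, 125−150 g, 5 groups of 3. Enterococci were grown to log phase in MH broth, centrifuged at 1000g for 15 min, and diluted in PBS to 4 × 10^6 CFU/mL. Rats were inoculated i.v. and treated i.v. 1 h later with 12.5, 25 or 37.5 mg/kg peptide, PBS vehicle, or linezolid 25 mg/kg. Tail-vein blood taken 1 h post-treatment was plated on blood agar, incubated overnight at 37 °C, and colonies counted.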

Assay [18] concerns Enterococcus faecium. The assay is described as follows: Antibacterial activity against vancomycin-resistant Enterococcus faecium clinical isolate 147969 after overnight incubation by two-fold serial dilution method.
Assay [19] relates to Enterococcus faecium. Nature of the assay: Antibacterial activity against vancomycin-resistant Enterococcus faecium clinical isolate 16475 after overnight incubation by two-fold serial dilution method.
The subject of assay [20] is Enterococcus faecium. The assay is described as follows: Antibacterial activity against vancomycin-resistant Enterococcus faecium clinical isolate 16115 after overnight incubation by two-fold serial dilution method.
The test system of assay [21] is Enterococcus faecium. Nature of the assay: Antibacterial activity against vancomycin-resistant Enterococcus faecium clinical isolate 12875 after overnight incubation by two-fold serial dilution method.
For assay [22], the system named is Enterococcus faecium. Nature of the assay: Antibacterial activity against vancomycin-resistant Enterococcus faecium clinical isolate 5484 after overnight incubation by two-fold serial dilution method.
Assay [23] deals with Enterococcus faecium. Nature of the assay: Antibacterial activity against vancomycin-resistant Enterococcus faecium clinical isolate 151495 after overnight incubation by two-fold serial dilution method.
Assay [24] concerns Enterococcus faecium. Nature of the assay: Antibacterial activity against vancomycin-resistant Enterococcus faecium clinical isolate 17301 after overnight incubation by two-fold serial dilution method.
The subject of assay [25] is Enterococcus faecium. Nature of the assay: Antibacterial activity against vancomycin-resistant Enterococcus faecium clinical isolate 18906 after overnight incubation by two-fold serial dilution method.
The test system of assay [26] is Enterococcus faecium. The assay is described as follows: Antibacterial activity against vancomycin-resistant Enterococcus faecium clinical isolate 10177 after overnight incubation by two-fold serial dilution method.
In assay [27] the test system is Enterococcus faecium. The assay is described as follows: Antibacterial activity against vancomycin-resistant Enterococcus faecium clinical isolate 3864 after overnight incubation by two-fold serial dilution method.
The subject of assay [28] is Enterococcus faecium. The assay is described as follows: Antibacterial activity against vancomycin-resistant Enterococcus faecium clinical isolate 31386 after overnight incubation by two-fold serial dilution method.
The subject of assay [29] is Enterococcus. Nature of the assay: Antibacterial activity against vancomycin-resistant Enterococcus ATCC 29212 after overnight incubation by two-fold serial dilution method.
Assay [30] has as its system Enterococcus. Nature of the assay: Antibacterial activity against vancomycin-resistant Enterococcus ATCC 29212 by checkerboard titration method in presence of vancomycin.
In assay [31] the test system is Enterococcus. Nature of the assay: Antibacterial activity against vancomycin-resistant Enterococcus ATCC 29212 by checkerboard titration method in presence of linezolid.
Assay [32] deals with Enterococcus. The assay is described as follows: Antibacterial activity against vancomycin-resistant Enterococcus ATCC 51299 by checkerboard titration method in presence of vancomycin.
The subject of assay [33] is Enterococcus. The assay is described as follows: Antibacterial activity against vancomycin-resistant Enterococcus ATCC 51299 by checkerboard titration method in presence of linezolid.

Values after ≈ are worked out from the molar mass of the structure shown.

One may read the MIC as the least concentration at which growth counts as inhibited.

Turning to `CC(=O)NC[C@H]1CN(c2ccc(N3CCOCC3)c(F)c2)C(=O)O1` [LINEZOLID], the minimum inhibitory concentration (MIC) in the assay on Enterococcus faecium [1] turned out to be 1 µg/mL (≈ 2.96 µM); against Enterococcus faecium [2] it was 1 µg/mL (≈ 2.96 µM); with Enterococcus faecium [3], 1 µg/mL (≈ 2.96 µM); against Enterococcus faecium [4], 1 µg/mL (≈ 2.96 µM); with Enterococcus faecium [5], 2 µg/mL (≈ 5.93 µM); against Enterococcus faecium [6] it was 1 µg/mL (≈ 2.96 µM). In addition, the minimum inhibitory concentration (MIC) against Enterococcus faecium [7] amounted to 1 µg/mL (≈ 2.96 µM); with Enterococcus faecium [8] it was 1 µg/mL (≈ 2.96 µM); in the assay with Enterococcus faecium [9] it was 1 µg/mL (≈ 2.96 µM); with Enterococcus faecium [10] it was 2 µg/mL (≈ 5.93 µM); against Enterococcus [11] it was 2 µg/mL (≈ 5.93 µM); in the assay on Enterococcus faecium [12], 1 µg/mL (≈ 2.96 µM). In addition, the minimal inhibitory concentration (MIC) in the assay with Enterococcus faecium [13] is 2 µg/mL (≈ 5.93 µM); with Enterococcus faecium [14] it was 2 µg/mL (≈ 5.93 µM); in the assay with Enterococcus faecium [15], 2 µg/mL (≈ 5.93 µM); in the assay with Enterococcus faecium [16] it was 2 µg/mL (≈ 5.93 µM); against Enterococcus faecium [18], 1 µg/mL (≈ 2.96 µM); against Enterococcus faecium [19], 1 µg/mL (≈ 2.96 µM). Further, the MIC in the assay on Enterococcus faecium [20] came to 1 µg/mL (≈ 2.96 µM); against Enterococcus faecium [21], 1 µg/mL (≈ 2.96 µM); with Enterococcus faecium [22], 1 µg/mL (≈ 2.96 µM); against Enterococcus faecium [23], 1 µg/mL (≈ 2.96 µM); in the assay with Enterococcus faecium [24], 1 µg/mL (≈ 2.96 µM); against Enterococcus faecium [25], 2 µg/mL (≈ 5.93 µM). Further, the minimal inhibitory concentration (MIC) was determined as 1 µg/mL (≈ 2.96 µM) with Enterococcus faecium [26], 2 µg/mL (≈ 5.93 µM) with Enterococcus faecium [27], 2 µg/mL (≈ 5.93 µM) with Enterococcus faecium [28] and 1 µg/mL (≈ 2.96 µM) in the assay on Enterococcus [29]. The Activity in the assay with Enterococcus [17] is recorded as 93.8%.

For H-FLPLIGRVLSGIL-NH2 [TEMPORIN A], the “fractional inhibitory concentration index (FICI)” value in the assay on Enterococcus [30] is 1.25; in the assay with Enterococcus [31], 0.75; in the assay with Enterococcus [32], 1.5; in the assay on Enterococcus [33] it was 0.75.

For the origin of these results see ChEMBL document CHEMBL3352237, “Synthesis and biological evaluation of novel peptide BF2 as an antibacterial agent against clinical isolates of vancomycin-resistant enterococci” (J Med Chem, 2014).
